In ChEMBL document CHEMBL1140342, “Antitumor activity of C-methyl-beta-D-ribofuranosyladenine nucleoside ribonucleotide reductase inhibitors” (J Med Chem, 2005):

What was measured:
Assay type in all cases: functional, cell-based
HT-29 = assay: In vitro inhibitory activity against human colon carcinoma HT-29 cell line
Summary of the method: (§1)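 Cells kept in 10% FBS medium, RPMI 1640 for K562/K562IU and MEM alpha for HT-29/MCF-7; adherent lines trypsinized to single-cell suspension. Log-phase cells seeded at about 50 000 cells/mL, acclimatized 24 h, then exposed to compound dilutions (up to 100 μM) in triplicate for 48 h at 37 °C, 5% CO2. MTS/PMS tetrazolium reduction 3 h, A490; IC50 = concentration giving 50% growth inhibition.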

K562 [1] = assay: In vitro inhibitory activity against human leukemia K562IU cell line; summary of the method: as §1
MCF7 = assay: In vitro inhibitory activity against human breast carcinoma MCF-7 cell line; summary of the method: as §1
K562 [2] = assay: In vitro inhibitory activity against human myelogenous leukemia K562 cell line; summary of the method: as §1

Row | IC50 (HT-29) [µM] | IC50 (K562 [1]) [µM] | IC50 (MCF7) [µM] | IC50 (K562 [2]) [µM] | Compound
1 | > 100 | > 100 | > 100 | 73 | C[C@]1(O)C(O)C(n2cnc3c(NC4CC4)ncnc32)O[C@@H]1CO (single isomer, unassigned)
2 | 74.3 | 93.8 | 68.1 | 43.9 | CNc1ncnc2c1ncn2C1O[C@H](CO)[C@@](C)(O)C1O (single isomer, unassigned)
3 | > 100 | > 100 | 93.4 | > 100 | OC[C@H]1O[C@@H](n2cnc3c(NC4CC4)ncnc32)C(O)[C@@H]1O (single isomer, unassigned)
4 | > 100 | > 100 | > 100 | > 100 | CNc1ncnc2c1ncn2[C@@H]1O[C@H](CO)[C@@H](O)C1O (single isomer, unassigned)
5 | > 100 | > 100 | > 100 | > 100 | C[C@]1(O)C(n2cnc3c(NC4CC4)ncnc32)O[C@H](CO)[C@H]1O (stereo partly drawn)
6 | > 100 | > 100 | > 100 | 53 | C[C@@]1(n2cnc3c(N)ncnc32)O[C@H](CO)[C@@H](O)C1O (single isomer, unassigned)

Further lines, the compound ahead of its results:

Row | Compound | IC50 (HT-29) [µM] | IC50 (K562 [1]) [µM] | IC50 (MCF7) [µM] | IC50 (K562 [2]) [µM]
7 | C[C@]1(O)C(O)[C@H](n2cnc3c(N)ncnc32)O[C@@H]1CO (single isomer, unassigned) | 23.2 | 38.3 | 17.5 | 18.2
8 | C[C@@]1(O)[C@H](O)[C@@H](CO)O[C@H]1n1cnc2c(N)ncnc21 | > 100 | > 100 | > 100 | 16
9 | Nc1nc(Cl)nc2c1ncn2[C@@H]1O[C@H](CO)[C@@H](O)C1O (single isomer, unassigned) | 85.6 | 19.5 | 72.6 | 15.4
10 | CNc1ncnc2c1ncn2C1O[C@H](CO)[C@@H](O)[C@@]1(C)O (stereo partly drawn) | > 100 | > 100 | > 100 | > 100
11 | C[C@]1(O)C(O)C(n2cnc3c(N)nc(Cl)nc32)O[C@@H]1CO (single isomer, unassigned) | > 100 | > 100 | > 100 | > 100
12 | C[C@]1(O)C(n2cnc3c(N)nc(Cl)nc32)O[C@H](CO)[C@H]1O (stereo partly drawn) | > 100 | > 100 | > 100 | > 100
